Source: PubChem BioAssay (several laboratories)
In the library only some 1.8% were active in any assay of this set; here they are far more common.
Rpn11 block: Rpn11 (PSMD14) deubiquitinase inhibitors, primary screen, biochemical, fluorescence polarization, uHTS; 26S proteasome non-ATPase regulatory subunit 14 (Homo sapiens), O00487; 360,000 compounds, 0.59% hits; AID 588493, 2011; calls only at 20 µM; human 26S proteasome, Ub4-pepOG fluorescence polarization; 20S core pre-blocked with epoxomicin;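 active = inhibition at 20 µM, scaled to each plate's controls, above about 33%, limit read from the data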
Target sequence (O00487 whole entry, looked up): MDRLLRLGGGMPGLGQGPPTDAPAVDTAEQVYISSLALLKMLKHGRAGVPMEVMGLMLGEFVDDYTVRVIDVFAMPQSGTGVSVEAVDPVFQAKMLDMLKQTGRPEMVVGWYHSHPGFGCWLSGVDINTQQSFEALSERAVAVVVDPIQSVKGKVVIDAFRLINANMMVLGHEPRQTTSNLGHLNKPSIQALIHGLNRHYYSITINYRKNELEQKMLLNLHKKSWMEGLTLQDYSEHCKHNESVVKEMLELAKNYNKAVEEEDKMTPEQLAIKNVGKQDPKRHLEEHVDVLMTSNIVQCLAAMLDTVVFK
SENP1 FRET inh: human SENP1 catalytic domain inhibitors, primary screen, biochemical, FRET, uHTS; Sentrin-specific protease 1 (Homo sapiens), Q9P0U3; recombinant SENP1 catalytic domain, CyPet-SUMO1-YPet FRET cleavage; inhibition, % at 10 µM; 360,000 compounds, 0.21% hits;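 active = inhibition at least 30% at 10 µM, raw YFP signal under a set limit, fluorescence ratio 0.5 to 1.5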;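 also: 0% = enzyme with DMSO and 100% = no enzyme wells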
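System: Recombinant human SENP1 catalytic domain, His6-tagged | Incubation: Enzyme reaction for 50 min at room temperature, dark | Medium: Tris pH 8 with BME, BSA, NP40 and catalase | Also added: 25 nM SUMO1 FRET substrate | Compound: 10 µM single point, 0.5% DMSO | Measured by: FRET fluorescence in CFP and YFP emission channels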
CSN deneddyl inh: inhibitors of CSN-mediated cullin deneddylation, primary screen, biochemical, fluorescence polarization, uHTS; Purified CSN, SCF-Nedd8-OG deneddylation; 360,000 compounds, 0.38% hits; inhibition, % at 12.5 µM;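 active = pattern-corrected inhibition above about 35%, with an unprinted fluorescence ratio check between 0.5 and 1.5, limit read from the data, passing the limit was not always enough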;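 also: 0% = enzyme with substrate and 100% = substrate without enzyme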
Target sequence (Q92905 whole entry, looked up, one chain of several): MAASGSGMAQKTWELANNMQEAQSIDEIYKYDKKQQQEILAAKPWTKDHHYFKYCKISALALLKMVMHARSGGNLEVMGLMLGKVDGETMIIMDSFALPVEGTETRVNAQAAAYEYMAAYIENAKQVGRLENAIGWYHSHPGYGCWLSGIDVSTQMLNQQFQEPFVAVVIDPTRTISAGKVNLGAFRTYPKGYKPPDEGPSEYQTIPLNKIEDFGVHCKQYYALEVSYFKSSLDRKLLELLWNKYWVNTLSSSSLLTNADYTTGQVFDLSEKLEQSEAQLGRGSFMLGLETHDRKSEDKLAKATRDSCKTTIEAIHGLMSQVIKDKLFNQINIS
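Test system: Human Csn5 produced in HEK293T cells | Compound: 12.5 µM single point | Times: 90 min, room temperature | Signal: Fluorescence polarization readout | Read-out basis: % inhibition of substrate cleavage by Csn5 | Controls: no-enzyme wells high, enzyme-with-substrate wells low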
HNF4A DNA FP: change in binding of human HNF4A to DNA, primary screen, biochemical, fluorescence polarization, FITC-DNA; Hepatocyte nuclear factor 4-alpha (Homo sapiens), P41235; 1 h; activity change, % at 10 µM; 360,000 compounds, 0.3% hits; in the data active = activity change above about 30%, passing the limit was not always enough
UBC9 SUMO inh: inhibitors of in vitro SUMOylation cascade, primary screen, biochemical, HTRF, uHTS | inhibition, % at 35 µM | HTRF SUMOylation assay, SAE1/SAE2 + UBC9 | AID 2006, 2009 | SUMO-conjugating enzyme UBC9 (Homo sapiens), P63279 | 290,000 compounds, 0.36% hits; in the data active = inhibition above about 50%, passing the limit was not always enough
TPT1 inh: Candida albicans TPT1 enzyme inhibitors, primary screen, biochemical, fluorescence polarization | tRNA 2'-phosphotransferase TPT1 (Candida albicans SC5314) | recombinant caTPT1, FP RNA substrate dephosphorylation | inhibition, % at 5 µM | 300,000 compounds, 0.81% hits | AID 1962, 2009;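 active = inhibition above the mean of all tested compounds plus 3 SD, set per screening campaign, cut at about 24% in these data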;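 also: plate controls were DMSO alone for no effect and ferristatin control at 100 nM for full effect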
Starred values were filed as active, the others as inactive.

CC(C)(C)NC(=O)C(c1ccc(-c2ccccc2)cc1)n1c(=O)c(-c2ccco2)nc2ccccc21 (stereo not given) was read as SENP1 FRET inh -70, CSN deneddyl inh 28 and HNF4A DNA FP 46*.
Oc1ccc(NCc2cccc(OCc3ccccc3)c2)cc1 was read as Rpn11 block inactive, SENP1 FRET inh 5, CSN deneddyl inh 23, HNF4A DNA FP 0, UBC9 SUMO inh 80 and TPT1 inh 2.
For Nc1nonc1OCCOCCOCCOc1nonc1N the results were Rpn11 block inactive, SENP1 FRET inh 1, CSN deneddyl inh 5, HNF4A DNA FP 0, UBC9 SUMO inh -7 and TPT1 inh 2.
Screening COc1cc(C(=O)NCCSc2ccc(Br)cc2)cc(OC)c1OC returned Rpn11 block inactive, SENP1 FRET inh 2, CSN deneddyl inh 70*, HNF4A DNA FP 1, UBC9 SUMO inh 0 and TPT1 inh 0.
For COc1ccccc1NC1=C(Cl)C(=O)N(c2ccccc2)C1=O the results were Rpn11 block inactive, SENP1 FRET inh 3, CSN deneddyl inh -2, HNF4A DNA FP 3, UBC9 SUMO inh -13 and TPT1 inh -2.
C=CCN1C(=O)/C(=C/c2ccc(OC(C)=O)c(OCC)c2[N+](=O)[O-])SC1=S was read as Rpn11 block active, SENP1 FRET inh 26, CSN deneddyl inh 35, HNF4A DNA FP 35 and UBC9 SUMO inh 7.
CC1CCN(c2ccc([N+](=O)[O-])cc2C(=O)O)CC1 was read as Rpn11 block inactive, SENP1 FRET inh 4, CSN deneddyl inh -7, HNF4A DNA FP 2, UBC9 SUMO inh -6 and TPT1 inh -2.
`CCOc1ccc(Nc2nc(N)c3ccccc3n2)cc1` gave Rpn11 block inactive, SENP1 FRET inh 1, CSN deneddyl inh 4, HNF4A DNA FP 60* and UBC9 SUMO inh 11.
`COC(=O)Cc1c(O)ccn(CCc2c[nH]c3ccccc23)c1=O` gave Rpn11 block inactive, SENP1 FRET inh 2, CSN deneddyl inh 74*, HNF4A DNA FP 5, UBC9 SUMO inh 2 and TPT1 inh -1.
CCOc1ccc(/C=C2/C(=O)N(c3ccc(OC)cc3)C(=S)N2CC(=O)OC)cc1OCC was read as SENP1 FRET inh -23, CSN deneddyl inh 72, HNF4A DNA FP 47*, UBC9 SUMO inh 24 and TPT1 inh 20.
`COc1c(OC(C)=O)c(=O)n2c3ccccc3c3ccnc1c32` gave Rpn11 block inactive, SENP1 FRET inh 69*, CSN deneddyl inh 4, HNF4A DNA FP 1 and TPT1 inh -1.
For N#CC1=C(N)SC(N)=C(C#N)C1CCC1CCCCC1 the results were UBC9 SUMO inh 3 and TPT1 inh 110*.
`CC(=O)N1c2c(cc(Br)cc2S(=O)(=O)NCc2cccnc2)CC1C` (stereo not given) gave Rpn11 block inactive, SENP1 FRET inh 0, CSN deneddyl inh -3, HNF4A DNA FP 8, UBC9 SUMO inh -3 and TPT1 inh 7.
O=C(Nc1ccccc1N1CCCCC1)c1cccc(Cl)c1 was read as Rpn11 block inactive, SENP1 FRET inh 1, CSN deneddyl inh -5, HNF4A DNA FP -2, UBC9 SUMO inh -4 and TPT1 inh -2.
For Cc1cccc(C)c1NC(=O)C(c1ccc(-c2ccccc2)cc1)n1c(=O)c(-c2ccco2)nc2ccccc21 (stereo not given) the results were SENP1 FRET inh -31, CSN deneddyl inh 44* and HNF4A DNA FP 21.
For C=CCn1c(=O)c(C(=O)Nc2ccccc2S(N)(=O)=O)c(O)c2ccccc21 the results were Rpn11 block inactive, SENP1 FRET inh 1, CSN deneddyl inh 93*, HNF4A DNA FP 3, UBC9 SUMO inh 7 and TPT1 inh 0.
Screening Clc1cc(Cl)c2nc(N3CCCC3)sc2c1 returned Rpn11 block inactive, SENP1 FRET inh 2, CSN deneddyl inh 41*, HNF4A DNA FP -3 and TPT1 inh 0.
For O=C(c1cc(-c2ccncc2)nc2ccccc12)N1CCCC(C(F)(F)F)C1 (stereo not given) the results were Rpn11 block inactive, SENP1 FRET inh -4, CSN deneddyl inh 2 and HNF4A DNA FP 0.
`CCc1ccc(OCC(=O)Nc2ncc3c(n2)CC(C)(C)CC3=O)cc1` gave Rpn11 block inactive, SENP1 FRET inh 3, CSN deneddyl inh -4, HNF4A DNA FP 2, UBC9 SUMO inh 17 and TPT1 inh 3.
Screening COc1ccccc1NC(=O)c1ccc(N)cc1 returned Rpn11 block inactive, SENP1 FRET inh 2, CSN deneddyl inh 9, HNF4A DNA FP 2, UBC9 SUMO inh -7 and TPT1 inh -5.
O=c1cc(/C=C/c2c(F)cccc2Cl)[nH]c2ccccc12 was read as Rpn11 block active, SENP1 FRET inh -7, CSN deneddyl inh -5, HNF4A DNA FP -2, UBC9 SUMO inh 6 and TPT1 inh -5.
`Nc1nonc1-n1nnc(C(=O)N/N=C/c2cccnc2)c1CSc1ccc(Cl)cc1` gave Rpn11 block inactive, SENP1 FRET inh 2, CSN deneddyl inh -1, HNF4A DNA FP -1, UBC9 SUMO inh 11 and TPT1 inh -1.
`O=C(CCS(=O)(=O)c1ccccc1)N(CCCN1CCOCC1)c1nc2ccccc2s1` gave Rpn11 block inactive, SENP1 FRET inh -1, CSN deneddyl inh 2, HNF4A DNA FP 0 and TPT1 inh -4.
`COC(=O)C1=NN(c2ccc(C)cc2)C2C(=O)N(c3ccccc3OC)C(=O)C12` (stereo not given) gave Rpn11 block inactive, SENP1 FRET inh -12, CSN deneddyl inh -3, HNF4A DNA FP 7, UBC9 SUMO inh 25 and TPT1 inh 0.
